# Experimental data as given in ChEMBL document CHEMBL3297731, “The design and discovery of water soluble 4-substituted-2,6-dimethylfuro[2,3-d]pyrimidines as multitargeted receptor tyrosine kinase inhibitors and microtubule targeting antitumor agents” (Bioorg Med Chem, 2014).
# pIC50: −log10 of the molar value. Active and inactive are the calls of the source. The calls are words filed in the database; no cut-off is given here.
# Legend:
# HeLa [1] = experiment: Cell cycle arrest in human HeLa cells assessed as effect on accumulation at G1 phase at 40 to 50 nM after 18 hrs by flow cytometric analysis; format: functional, cell-based
# Summary of the method: (§1)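 HeLa cells allowed to adhere 24 h, then drug-treated (18 h per legend; harvest stated 24 h in methods). Stained with Krishan's reagent; DNA content measured by flow cytometry.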
# Tubulin (Sus scrofa) = Tubulin (Sus scrofa) (UniProt P02554+P02550); conditions: 5 uM
# MDA-MB-435 [2] = experiment: Antitumor activity against human MDA-MB-435 cells […] assessed as decrease in tumor growth at 50 mg/kg relative to untreated control; format: functional, organism-based; design: dose 50 mg/kg
# [3] = system: MDA-MB-435 (Homo sapiens); experiment: Induction of apoptosis in human MDA-MB-435 cells assessed as PARP cleavage at 75 nM after 18 to 36 hrs by Western blot analysis
# HeLa [4] = experiment: Cell cycle arrest in human HeLa cells assessed as accumulation at G2/M phase at 40 to 50 nM after 18 hrs by flow cytometric analysis; format: functional, cell-based; summary of the method: as §1
# MDA-MB-435 [5] = experiment: Antitumor activity against human MDA-MB-435 cells […] assessed as decrease in tumor vascular density at 50 mg/kg by CD31/PECAM-1 immunohistochemical staining; format: functional, organism-based; design: dose 50 mg/kg
# HeLa [6] = experiment: Cell cycle arrest in human HeLa cells assessed as accumulation at G2/M phase after 18 hrs by flow cytometric analysis; format: functional, cell-based; summary of the method: as §1
# [7] = system: MDA-MB-435 (Homo sapiens); experiment: Induction of apoptosis in human MDA-MB-435 cells assessed as PARP cleavage at 75 nM after 18 hrs by Western blot analysis
# 4T1 [8] = experiment: Antitumor activity against luciferase/GFP-tagged mouse 4T1 cells allografted in BALBc/J mouse assessed as reduction in tumor size at 50 mg/kg twice weekly starting at day 7 and continuing to day 32; format: functional, organism-based; design: dose 50 mg/kg
# Summary of the method: (§2)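 750 4T1-Luc2/GFP cells (>98% GFP+) in PBS/1 mM EDTA implanted into fat pad #4 of 8 wk female BALB/c mice. MTD doses given twice weekly (docetaxel weekly), day 7 to day 32; DMSO/solutol-15/D5W vehicle. Calipers, ellipsoid volume; weights before each dose; 7-10 mice per group; lungs imaged fresh by fluorescence at day 33.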
# 4T1 [9] = experiment: Antitumor activity against luciferase/GFP-tagged mouse 4T1 cells allografted in BALBc/J mouse assessed as reduction in primary tumor growth at 50 mg/kg twice weekly starting at day 7 and continuing to day 32; format: functional, organism-based; design: dose 50 mg/kg; summary of the method: as §2
# 4T1 [10] = experiment: Antitumor activity against luciferase/GFP-tagged mouse 4T1 cells allografted in BALBc/J mouse assessed as reduction in number of lung metastases at 50 mg/kg twice weekly starting at day 7 and continuing to day 32; format: functional, organism-based; design: dose 50 mg/kg; summary of the method: as §2
# [11] = target: Epidermal growth factor receptor (Homo sapiens, UniProt P00533); format: cell-based, A-431
# [12] = target: Platelet-derived growth factor receptor beta (Homo sapiens, UniProt P09619); experiment: Inhibition of PDGFRbeta in human SH-SY5Y cells by phosphotyrosine ELISA assay; format: cell-based
# Chorioallantoic membrane = experiment: Antiangiogenic activity in fertile leghorn chicken egg Chorioallantoic membrane assessed as inhibition of human VEGF-165/bFGF-induced angiogenesis after 48 hrs by CAM assay; format: functional, tissue-based; conditions: Gallus gallus
# [13] = target: Vascular endothelial growth factor receptor 2 (Homo sapiens, UniProt P35968); format: cell-based, U-251
# HeLa [14] = experiment: Antiproliferative activity against human HeLa cells expressing beta3-tubulin; format: functional, cell-based
# MDA-MB-435 [15] = experiment: Antiproliferative activity against human MDA-MB-435 cells; format: functional, cell-based
# SK-OV-3 [16] = experiment: Antiproliferative activity against human SKOV3 cells expressing MDR1/M-6-6; format: functional, cell-based
# SK-OV-3 [17] = experiment: Antiproliferative activity against human SKOV3 cells; format: functional, cell-based
# HeLa [18] = experiment: Antiproliferative activity against human HeLa cells; format: functional, cell-based
# [19] = Growth inhibition of human MOLT4 cells by SRB assay; format: functional; conditions: MOLT-4
# Tubulin = Tubulin (Sus scrofa, UniProt P02554+P02550); experiment: Inhibition of pig brain tubulin polymerization by spectrophotometric analysis
# MDA-MB-468 = experiment: Cytotoxicity against human triple negative MDA-MB-468 cells; format: functional, cell-based
# MCF7 [20] = experiment: Cytotoxicity against human taxoid-resistant MCF7 cells; format: functional, cell-based
# HUVEC = experiment: Cytotoxicity against HUVEC; format: cell-based; conditions: Homo sapiens
# MCF7 [21] = experiment: Cytotoxicity against human ER-positive MCF7 cells; format: functional, cell-based
# MDA-MB-435 [22] = experiment: Cytotoxicity against human MDA-MB-435 cells; format: functional, cell-based
# 4T1 [23] = experiment: Cytotoxicity against mouse triple negative 4T1 cells; format: functional, cell-based
# MDA-MB-231 = experiment: Cytotoxicity against human triple negative MDA-MB-231 cells; format: functional, cell-based
# Mus musculus [24] = experiment: Toxicity in human MDA-MB-435 cells […] assessed as increase in body weight at 50 mg/kg; format: organism-based; design: dose 50 mg/kg; conditions: in vivo
# in vivo = conditions: BALBc/J, mouse
# Mus musculus [25] = experiment: Toxicity in luciferase/GFP-tagged mouse 4T1 cells allografted in BALBc/J mouse assessed as body weight loss at 50 mg/kg twice weekly starting at day 7 and continuing to day 32; format: organism-based; design: dose 50 mg/kg; conditions: in vivo; summary of the method: as §2
# A-431 = experiment: Cytotoxicity against human A431 cells by SRB assay; format: functional, cell-based
# 4T1 [26] = experiment: Antitumor activity against luciferase/GFP-tagged mouse 4T1 cells allografted in BALBc/J mouse assessed as reduction in primary tumor growth at 35 mg/kg twice weekly starting at day 7 and continuing to day 32; format: functional, organism-based; design: dose 35 mg/kg; summary of the method: as §2
# Sequence of Epidermal growth factor receptor (P00533 whole entry): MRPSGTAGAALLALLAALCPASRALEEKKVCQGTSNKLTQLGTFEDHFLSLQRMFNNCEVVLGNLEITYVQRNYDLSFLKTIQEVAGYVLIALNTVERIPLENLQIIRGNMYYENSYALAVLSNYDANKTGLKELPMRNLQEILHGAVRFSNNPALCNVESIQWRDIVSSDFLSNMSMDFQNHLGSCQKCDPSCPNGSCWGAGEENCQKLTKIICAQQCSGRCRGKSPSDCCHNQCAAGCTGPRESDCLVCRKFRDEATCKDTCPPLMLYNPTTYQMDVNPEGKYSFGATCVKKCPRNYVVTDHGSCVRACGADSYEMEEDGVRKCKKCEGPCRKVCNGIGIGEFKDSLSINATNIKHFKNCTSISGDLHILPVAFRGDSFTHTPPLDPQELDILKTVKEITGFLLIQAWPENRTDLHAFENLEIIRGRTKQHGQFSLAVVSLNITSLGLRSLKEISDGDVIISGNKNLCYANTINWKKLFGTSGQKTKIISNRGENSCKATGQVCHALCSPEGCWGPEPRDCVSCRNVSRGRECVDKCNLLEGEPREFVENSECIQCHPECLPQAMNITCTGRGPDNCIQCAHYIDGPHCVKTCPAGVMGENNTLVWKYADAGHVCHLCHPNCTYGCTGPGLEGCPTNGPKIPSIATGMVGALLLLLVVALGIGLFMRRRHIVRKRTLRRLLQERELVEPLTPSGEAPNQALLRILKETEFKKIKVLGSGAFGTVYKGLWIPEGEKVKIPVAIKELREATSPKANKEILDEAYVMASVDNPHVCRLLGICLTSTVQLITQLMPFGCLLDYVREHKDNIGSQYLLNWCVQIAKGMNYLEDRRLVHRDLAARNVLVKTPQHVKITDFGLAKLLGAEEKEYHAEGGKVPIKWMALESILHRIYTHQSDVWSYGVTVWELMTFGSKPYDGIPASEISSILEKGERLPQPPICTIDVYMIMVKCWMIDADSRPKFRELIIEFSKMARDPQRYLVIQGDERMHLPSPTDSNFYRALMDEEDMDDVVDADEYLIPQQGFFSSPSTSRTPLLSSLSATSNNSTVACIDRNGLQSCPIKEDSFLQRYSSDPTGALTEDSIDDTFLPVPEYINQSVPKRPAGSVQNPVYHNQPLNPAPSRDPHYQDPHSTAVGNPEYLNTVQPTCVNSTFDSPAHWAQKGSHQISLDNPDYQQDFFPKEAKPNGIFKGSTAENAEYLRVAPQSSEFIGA
# Sequence of Platelet-derived growth factor receptor beta (P09619 whole entry): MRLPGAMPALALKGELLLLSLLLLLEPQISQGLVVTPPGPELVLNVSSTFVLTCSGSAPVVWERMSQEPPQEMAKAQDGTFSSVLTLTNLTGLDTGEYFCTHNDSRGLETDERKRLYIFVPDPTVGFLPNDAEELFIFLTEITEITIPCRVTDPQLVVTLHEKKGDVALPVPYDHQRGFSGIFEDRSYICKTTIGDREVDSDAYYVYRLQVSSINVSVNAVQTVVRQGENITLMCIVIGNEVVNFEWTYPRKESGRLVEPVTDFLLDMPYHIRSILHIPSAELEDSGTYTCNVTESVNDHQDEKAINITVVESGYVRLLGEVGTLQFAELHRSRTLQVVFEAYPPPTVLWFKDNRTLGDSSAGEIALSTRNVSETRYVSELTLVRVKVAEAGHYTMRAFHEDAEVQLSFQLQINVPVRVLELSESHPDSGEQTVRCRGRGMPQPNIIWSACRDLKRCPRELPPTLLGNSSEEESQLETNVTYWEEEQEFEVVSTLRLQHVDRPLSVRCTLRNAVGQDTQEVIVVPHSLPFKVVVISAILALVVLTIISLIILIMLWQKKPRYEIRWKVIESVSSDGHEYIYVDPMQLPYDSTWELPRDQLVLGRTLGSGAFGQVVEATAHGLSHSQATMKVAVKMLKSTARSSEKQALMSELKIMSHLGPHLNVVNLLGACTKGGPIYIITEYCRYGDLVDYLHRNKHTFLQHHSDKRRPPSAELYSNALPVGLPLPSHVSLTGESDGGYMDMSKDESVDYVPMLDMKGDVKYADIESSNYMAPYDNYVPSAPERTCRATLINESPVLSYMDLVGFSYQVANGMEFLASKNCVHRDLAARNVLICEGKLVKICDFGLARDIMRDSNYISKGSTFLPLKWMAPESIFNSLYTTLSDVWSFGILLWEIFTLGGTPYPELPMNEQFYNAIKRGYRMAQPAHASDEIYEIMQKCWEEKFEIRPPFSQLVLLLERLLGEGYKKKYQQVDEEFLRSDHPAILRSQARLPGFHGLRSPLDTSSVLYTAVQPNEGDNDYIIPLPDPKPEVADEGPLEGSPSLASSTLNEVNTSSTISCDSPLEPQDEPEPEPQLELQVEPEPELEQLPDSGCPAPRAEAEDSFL
# Sequence of Vascular endothelial growth factor receptor 2 (P35968 whole entry): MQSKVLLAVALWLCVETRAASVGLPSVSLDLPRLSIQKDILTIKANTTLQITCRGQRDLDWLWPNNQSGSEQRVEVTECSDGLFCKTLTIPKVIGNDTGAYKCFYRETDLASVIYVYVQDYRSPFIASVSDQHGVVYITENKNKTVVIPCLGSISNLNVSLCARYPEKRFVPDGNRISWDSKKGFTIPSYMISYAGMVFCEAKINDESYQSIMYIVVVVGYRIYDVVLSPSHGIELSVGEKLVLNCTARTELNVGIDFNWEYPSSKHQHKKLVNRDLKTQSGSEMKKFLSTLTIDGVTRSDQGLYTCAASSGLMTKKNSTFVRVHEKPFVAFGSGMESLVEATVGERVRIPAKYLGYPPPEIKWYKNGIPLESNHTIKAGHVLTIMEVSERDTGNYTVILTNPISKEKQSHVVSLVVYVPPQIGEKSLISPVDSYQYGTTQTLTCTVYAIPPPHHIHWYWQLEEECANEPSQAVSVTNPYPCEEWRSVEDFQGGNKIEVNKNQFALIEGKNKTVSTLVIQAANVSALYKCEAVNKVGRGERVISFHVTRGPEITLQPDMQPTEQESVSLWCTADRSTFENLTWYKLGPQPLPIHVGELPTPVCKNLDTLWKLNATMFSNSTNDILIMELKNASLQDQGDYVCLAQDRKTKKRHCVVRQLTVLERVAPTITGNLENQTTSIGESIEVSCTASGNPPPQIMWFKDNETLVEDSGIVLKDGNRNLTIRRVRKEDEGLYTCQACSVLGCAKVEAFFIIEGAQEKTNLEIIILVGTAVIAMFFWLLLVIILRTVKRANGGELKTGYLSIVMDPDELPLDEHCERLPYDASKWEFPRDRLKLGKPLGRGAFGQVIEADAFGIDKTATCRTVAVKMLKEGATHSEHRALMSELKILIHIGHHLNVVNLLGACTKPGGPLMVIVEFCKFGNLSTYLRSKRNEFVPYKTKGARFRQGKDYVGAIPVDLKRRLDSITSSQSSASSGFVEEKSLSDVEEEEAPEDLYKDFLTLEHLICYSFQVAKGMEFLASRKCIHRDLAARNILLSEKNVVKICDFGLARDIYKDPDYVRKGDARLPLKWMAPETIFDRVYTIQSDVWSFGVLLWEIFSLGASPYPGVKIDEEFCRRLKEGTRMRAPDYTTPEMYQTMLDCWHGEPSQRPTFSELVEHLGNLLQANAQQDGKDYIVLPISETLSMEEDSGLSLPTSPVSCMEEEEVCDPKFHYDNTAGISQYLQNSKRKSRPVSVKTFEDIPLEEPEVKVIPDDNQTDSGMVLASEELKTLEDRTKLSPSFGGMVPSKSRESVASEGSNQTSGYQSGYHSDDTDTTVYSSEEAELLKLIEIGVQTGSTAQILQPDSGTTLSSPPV
# Sequence of Tubulin (Sus scrofa) (P02550 whole entry, looked up): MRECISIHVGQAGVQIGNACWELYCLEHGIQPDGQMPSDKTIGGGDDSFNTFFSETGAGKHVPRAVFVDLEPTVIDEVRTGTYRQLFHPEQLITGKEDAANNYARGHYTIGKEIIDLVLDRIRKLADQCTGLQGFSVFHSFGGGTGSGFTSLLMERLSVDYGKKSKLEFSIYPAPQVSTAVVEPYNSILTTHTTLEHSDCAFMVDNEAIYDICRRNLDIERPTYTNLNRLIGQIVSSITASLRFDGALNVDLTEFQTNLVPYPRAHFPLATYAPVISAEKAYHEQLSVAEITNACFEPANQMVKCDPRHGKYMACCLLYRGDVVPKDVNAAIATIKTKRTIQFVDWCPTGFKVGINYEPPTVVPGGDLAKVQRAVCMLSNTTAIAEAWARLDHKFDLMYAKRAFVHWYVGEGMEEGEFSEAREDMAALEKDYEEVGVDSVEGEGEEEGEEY
# Sequence of Tubulin (Sus scrofa) (P02554 whole entry, looked up): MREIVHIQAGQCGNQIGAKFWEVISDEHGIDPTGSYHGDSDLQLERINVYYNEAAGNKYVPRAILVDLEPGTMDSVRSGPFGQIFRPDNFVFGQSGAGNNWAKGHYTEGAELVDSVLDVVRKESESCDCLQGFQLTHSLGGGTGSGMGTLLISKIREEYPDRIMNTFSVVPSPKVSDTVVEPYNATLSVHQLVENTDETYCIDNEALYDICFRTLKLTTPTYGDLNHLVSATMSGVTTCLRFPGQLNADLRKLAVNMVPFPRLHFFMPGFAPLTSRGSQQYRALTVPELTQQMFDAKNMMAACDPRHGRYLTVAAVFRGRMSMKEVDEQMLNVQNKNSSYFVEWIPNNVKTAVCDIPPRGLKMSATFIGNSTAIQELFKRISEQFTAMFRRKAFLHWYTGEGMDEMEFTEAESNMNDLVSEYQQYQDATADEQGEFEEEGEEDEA
smiles,measurement,setting,value
COc1ccc(N(C)c2nc(C)nc3oc(C)cc23)cc1 [listing 1 of 2 here],Activity,HeLa [1],inactive
same,inhibition,Tubulin (Sus scrofa),86%
same,inhibition,MDA-MB-435 [2],Active
same,Activity,[3],Active
same,Activity,HeLa [4],Active
same,Activity,MDA-MB-435 [5],Active
same,inhibition,HeLa [6],Dose-dependent effect
same,Activity,[7],Active
same,inhibition,4T1 [8],Active
same,inhibition,4T1 [9],Active
same,inhibition,4T1 [10],Active
C#Cc1cccc(Nc2nc(C)nc3oc(C)cc23)c1,pIC50,[11],7.52
same,pIC50,[12],7.79
same,pIC50,Chorioallantoic membrane,4.74
same,pIC50,[13],7.12
CCCCN(c1ccc(OC)cc1)c1nc(C)nc2oc(C)cc12,pIC50,[11],6.47
same,pIC50,HeLa [14],< 5.00
same,pIC50,[12],7.25
same,pIC50,Chorioallantoic membrane,4.49
same,pIC50,[13],7.46
same,pIC50,MDA-MB-435 [15],< 5.00
same,pIC50,SK-OV-3 [16],< 5.00
same,pIC50,SK-OV-3 [17],< 5.00
same,pIC50,HeLa [18],< 5.00
CCN(c1ccc(OC)cc1)c1nc(C)nc2oc(C)cc12,pIC50,[11],7.15
same,pIC50,HeLa [14],6.69
same,pIC50,[12],7.57
same,pIC50,Chorioallantoic membrane,4.72
same,pIC50,[13],7.97
same,pIC50,MDA-MB-435 [15],6.86
same,pIC50,SK-OV-3 [16],6.57
same,pIC50,SK-OV-3 [17],6.64
same,pIC50,HeLa [18],6.78
Cc1nc(Nc2ccc(C(F)(F)F)cc2)c2cc(C)oc2n1,pIC50,[11],6.91
same,pIC50,[12],7.18
same,pIC50,[13],7.18
COc1ccc(N(C)c2nc(C)nc3oc(C)cc23)cc1 [listing 2 of 2 here],GI50,[19],67.9 nM
same,IC50,Tubulin,1900 nM
Cc1nc(Nc2ccccc2)c2cc(C)oc2n1,pIC50,[11],6.95
Cc1nc(Nc2ccc(Cl)cc2)c2cc(C)oc2n1,pIC50,[11],6.99
same,pIC50,[13],7.15
COc1ccc(Nc2nc(C)nc3oc(C)cc23)cc1,pIC50,[11],7.37
same,pIC50,[12],7.20
same,pIC50,[13],7.37
CCCN(c1ccc(OC)cc1)c1nc(C)nc2oc(C)cc12,pIC50,HeLa [14],5.82
same,pIC50,[12],7.52
same,pIC50,Chorioallantoic membrane,4.78
same,pIC50,[13],8.07
same,pIC50,MDA-MB-435 [15],5.85
same,pIC50,SK-OV-3 [16],5.47
same,pIC50,SK-OV-3 [17],5.80
same,pIC50,HeLa [18],5.91
CCN(CC)CCNC(=O)c1c(C)[nH]c(/C=C2\C(=O)Nc3ccc(F)cc32)c1C [SUNITINIB],pIC50,MDA-MB-468,8.21
same,pIC50,MCF7 [20],7.53
same,pIC50,HUVEC,7.93
same,pIC50,MCF7 [21],7.57
same,pIC50,MDA-MB-435 [22],8.01
same,pIC50,4T1 [23],7.80
same,pIC50,MDA-MB-231,7.65
COc1ccc(N(C)c2nc(C)nc3oc(C)cc23)cc1.Cl,pIC50,MDA-MB-468,8.15
same,pIC50,HeLa [14],7.35
same,Activity,Mus musculus [24],Non-toxic
same,pIC50,MDA-MB-435 [15],7.33
same,MTD,in vivo,50 mg/kg
same,Activity,Mus musculus [25],Non-toxic
same,pIC50,MCF7 [20],6.89
same,pIC50,HUVEC,6.76
same,pIC50,MCF7 [21],6.86
same,pIC50,HeLa [18],7.39
same,pIC50,4T1 [23],7.01
same,pIC50,MDA-MB-231,6.83
CC(=O)O[C@H]1C(=O)[C@@]2(C)[C@H]([C@H](OC(=O)c3ccccc3)[C@]3(O)C[C@H](OC(=O)[C@H](O)[C@@H](NC(=O)c4ccccc4)c4ccccc4)C(C)=C1C3(C)C)[C@]1(OC(C)=O)CO[C@@H]1C[C@@H]2O [PACLITAXEL],pIC50,MDA-MB-435 [15],8.71
Cc1nc(Nc2cccc3[nH]ccc23)c2cc(C)oc2n1,pIC50,[11],7.04
same,pIC50,[12],7.55
same,pIC50,Chorioallantoic membrane,4.65
same,pIC50,[13],6.99
Cc1nc(Nc2ccc(F)c(Cl)c2)c2cc(C)oc2n1,pIC50,[11],7.52
same,pIC50,[13],7.24
COc1ccc(N(c2nc(C)nc3oc(C)cc23)C(C)C)cc1,pIC50,[11],7.07
same,pIC50,HeLa [14],5.39
same,pIC50,[12],7.64
same,pIC50,Chorioallantoic membrane,4.72
same,pIC50,[13],7.81
same,pIC50,MDA-MB-435 [15],5.52
same,pIC50,SK-OV-3 [16],5.13
same,pIC50,SK-OV-3 [17],5.42
same,pIC50,HeLa [18],5.54
CS(=O)(=O)CCNCc1ccc(-c2ccc3ncnc(Nc4ccc(OCc5cccc(F)c5)c(Cl)c4)c3c2)o1 [LAPATINIB],pIC50,MDA-MB-468,7.08
same,pIC50,MCF7 [21],7.19
same,pIC50,MDA-MB-435 [22],7.53
same,pIC50,4T1 [23],7.98
same,pIC50,MDA-MB-231,7.70
Cc1nc(Nc2cccc3ccccc23)c2cc(C)oc2n1,pIC50,[11],6.84
same,pIC50,[13],7.49
COc1cccc2c1C(=O)c1c(O)c3c(c(O)c1C2=O)C[C@@](O)(C(=O)CO)C[C@@H]3O[C@H]1C[C@H](N)[C@H](O)[C@H](C)O1 [DOXORUBICIN],pIC50,A-431,8.87
CC(=O)O[C@@]12CO[C@@H]1C[C@H](O)[C@@]1(C)C(=O)[C@H](O)C3=C(C)[C@@H](OC(=O)[C@H](O)[C@@H](NC(=O)OC(C)(C)C)c4ccccc4)C[C@@](O)([C@@H](OC(=O)c4ccccc4)[C@H]21)C3(C)C.O.O.O [DOCETAXEL],pIC50,MDA-MB-468,7.16
same,MTD,in vivo,35 mg/kg
same,pIC50,MCF7 [20],< 6.00
same,pIC50,HUVEC,7.25
same,inhibition,4T1 [26],Active
same,pIC50,MCF7 [21],7.23
same,pIC50,MDA-MB-435 [22],8.57
same,pIC50,4T1 [23],7.20
same,pIC50,MDA-MB-231,7.80
